Assay results from ChEMBL document CHEMBL5107954, “Potency and metabolic stability: a molecular hybrid case in the design of novel PF74-like small molecules targeting HIV-1 capsid protein” (RSC Med Chem, 2021).

Legend:
[1] = Metabolic stability in mouse liver microsomes assessed as half-life at 1 uM measured upto 15 mins in the presence of NADPH as co-factor by LC-MS/MS analysis; type: ADME, Microsome
[2] = Metabolic stability in human liver microsomes assessed as half-life at 1 uM measured upto 15 mins in the presence of NADPH as co-factor by LC-MS/MS analysis; type: ADME, Microsome
[3] = Cytotoxicity against human TZM cells expressing GFP assessed as inhibition of cell growth incubated for 72 hrs by XTT assay; type: toxicity, cell-based
In short: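 TZM-GFP cells at 1 × 10^4 cells/well were exposed continuously to increasing compound concentrations for 72 h. Viable cells were read by XTT. CC50 came from a log(inhibitor) vs. normalized response, variable-slope curve fit. Run in duplicate, ≥2 independent experiments, mean ± SD.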

[4] = system: Human immunodeficiency virus 1; assay: Binding affinity to HIV-1 capsid protein 121 expressed in Escherichia coli BL21 (DE3) cells assessed as change in melting temperature at 20 uM measured every 10 sec by RT-PCR based thermal shift assay
In short: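 Crosslinked hexameric CA A14C/E45C/W184A/M185A (CA121), purified protein at 7.5 μM in 50 mM sodium phosphate pH 8.0 with 1× Sypro Orange; compound 20 μM or DMSO control, 1% DMSO final. Heated 25 to 95 °C at 0.2 °C per 10 s in a real-time PCR instrument; fluorescence Ex 475–500, Em 520–590 nm. ΔTm is the hexamer melting point with compound minus DMSO control.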

[5] = (§1) Antiviral activity against wild type HIV1 NL4-3 infected in human TZM cells expressing GFP assessed as inhibition of viral LTR-activated GFP expression preincubated with compound for 24 hrs followed by viral infection and measured after 48 hrs; type: functional, cell-based; conditions: Human immunodeficiency virus 1, NL4-3, TZM
In short: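 TZM-GFP cells at 1 × 10^4 cells/well were treated with increasing compound concentrations, then infected 24 h later with HIV-1 NL4-3 at MOI 0.1. After 48 h, GFP-positive cells were counted by imaging and compared with DMSO controls. EC50 came from a log(inhibitor) vs. normalized response, variable-slope fit. Run in duplicate, ≥2 independent experiments, mean ± SD.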

[6] = as §1, with “Potency index, ratio of test compound EC50 to PF74 EC50 for antiviral” for “Antiviral”; type: functional, Human immunodeficiency virus 1; conditions: time 72 hrs
[7] = Metabolic stability in human liver microsomes assessed as half-life measured upto 60 mins in the presence of NADPH as co-factor by LC-MS/MS analysis; type: ADME, Microsome

half-life [7]	Structure (SMILES)	half-life at 1 µM [1]	half-life at 1 µM [2]	CC50 at 72 h [3]	ΔTm [4]	EC50 [5]	Ratio EC50 [6]
–	CN(C(=O)[C@H](Cc1ccccc1)NC(=O)CN1CCN(C(=O)c2cccc([N+](=O)[O-])c2)CC1=O)c1ccc(Cl)cc1	0.8 min	2.6 min	> 50 µM	1.5 °C	9.3 µM	–
–	CN(C(=O)[C@H](Cc1ccccc1)NC(=O)CN1CCN(C(=O)c2ccc(Br)cc2)CC1=O)c1ccc(Cl)cc1	–	–	> 50 µM	0.8 °C	10.2 µM	–
–	CN(C(=O)[C@H](Cc1ccccc1)NC(=O)CN1CCN(C(=O)c2ccccc2)CC1=O)c1ccc(Cl)cc1	–	–	> 50 µM	0.7 °C	> 20 µM	–
–	CN(C(=O)[C@H](Cc1ccccc1)NC(=O)CN1CCNCC1=O)c1ccc(Cl)cc1	–	–	> 50 µM	0.1 °C	> 20 µM	–
–	CN(C(=O)[C@H](Cc1ccccc1)NC(=O)CN1CCN(C(=O)c2ccccc2[N+](=O)[O-])CC1=O)c1ccc(Cl)cc1	0.9 min	3.8 min	> 50 µM	2.6 °C	2.7 µM	–
–	CN(C(=O)[C@H](Cc1ccccc1)NC(=O)CN1CCN(C(=O)c2ccc(F)cc2)CC1=O)c1ccc(Cl)cc1	–	–	> 50 µM	1.3 °C	11.5 µM	–
–	CN(C(=O)[C@H](Cc1ccccc1)NC(=O)CN1CCN(C(=O)c2ccccc2Br)CC1)c1ccc(Cl)cc1	–	–	> 50 µM	0.7 °C	20 µM	–
–	CN(C(=O)[C@H](Cc1ccccc1)NC(=O)CN1CCN(C(=O)c2ccc(C(F)(F)F)cc2)CC1=O)c1ccc(Cl)cc1	–	–	> 50 µM	0.5 °C	> 20 µM	–
–	CN(C(=O)[C@H](Cc1ccccc1)NC(=O)CN1CCN(C(=O)c2ccc(C#N)cc2)CC1=O)c1ccc(Cl)cc1	–	–	> 50 µM	1.7 °C	11 µM	–
–	CN(C(=O)[C@H](Cc1ccccc1)NC(=O)CN1CCN(C(=O)c2cccc(Cl)n2)CC1=O)c1ccc(Cl)cc1	1 min	3.6 min	> 50 µM	1.1 °C	7.7 µM	–
–	CN(C(=O)[C@H](Cc1ccccc1)NC(=O)CN1CCN(C(=O)c2cccc(C(F)(F)F)c2)CC1=O)c1ccc(Cl)cc1	–	–	> 50 µM	0.3 °C	> 20 µM	–
–	CN(C(=O)[C@H](Cc1ccccc1)NC(=O)COn1nnc2cccnc21)c1ccc(Cl)cc1	0.5 min	0.8 min	> 50 µM	1 °C	5.2 µM	–
–	CN(C(=O)[C@H](Cc1ccccc1)NC(=O)CN1CCN(C(=O)c2ccncc2)CC1=O)c1ccc(Cl)cc1	–	–	> 50 µM	0.7 °C	15.6 µM	–
–	CN(C(=O)[C@H](Cc1ccccc1)NC(=O)CN1CCN(C(=O)c2cccc(Cl)c2)CC1=O)c1ccc(Cl)cc1	–	–	> 50 µM	1 °C	10.2 µM	–
–	CN(C(=O)[C@H](Cc1ccccc1)NC(=O)CN1CCN(C(=O)c2cccc(N)c2)CC1=O)c1ccc(Cl)cc1	–	–	> 50 µM	0.3 °C	> 20 µM	–
–	CN(C(=O)[C@H](Cc1ccccc1)NC(=O)CN1CCN(C(=O)c2cn[nH]c2)CC1=O)c1ccc(Cl)cc1	–	–	> 50 µM	1.3 °C	> 20 µM	–
–	CN(C(=O)[C@H](Cc1ccccc1)NC(=O)CN1CCN(C(=O)c2ccc(O)cc2)CC1=O)c1ccc(Cl)cc1	–	–	> 50 µM	0.7 °C	> 20 µM	–
–	CN(C(=O)[C@H](Cc1ccccc1)NC(=O)CN1CCN(C(=O)c2ccc(S(=O)(=O)F)cc2)CC1=O)c1ccc(Cl)cc1	–	–	> 50 µM	0.8 °C	> 20 µM	–
–	CN(C(=O)[C@H](Cc1ccccc1)NC(=O)CN1CCN(C(=O)c2ccccc2C#N)CC1=O)c1ccc(Cl)cc1	–	–	> 50 µM	2.1 °C	7.5 µM	–
–	CN(C(=O)[C@H](Cc1ccccc1)NC(=O)CN1CCN(C(=O)c2ccccc2N)CC1=O)c1ccc(Cl)cc1	1.3 min	4.4 min	> 50 µM	0.7 °C	4.5 µM	–

half-life [7]	Structure (SMILES)	half-life at 1 µM [1]	half-life at 1 µM [2]	CC50 at 72 h [3]	ΔTm [4]	EC50 [5]	Ratio EC50 [6]
–	CN(C(=O)[C@H](Cc1ccccc1)NC(=O)CN1CCN(C(=O)c2ccccc2Br)CC1=O)c1ccc(Cl)cc1	1.8 min	7.9 min	> 50 µM	1.1 °C	3.8 µM	–
–	CN(C(=O)[C@H](Cc1ccccc1)NC(=O)CN1CCN(C(=O)c2ccccc2C(F)(F)F)CC1=O)c1ccc(Cl)cc1	–	–	> 50 µM	1.4 °C	7.2 µM	–
–	CN(C(=O)[C@H](Cc1ccccc1)NC(=O)CN1CCN(C(=O)c2c[nH]c3ccccc23)CC1=O)c1ccc(Cl)cc1	–	–	> 50 µM	0.3 °C	> 20 µM	–
–	CN(C(=O)[C@H](Cc1ccccc1)NC(=O)CN1CCN(C(=O)c2ccccc2Cl)CC1=O)c1ccc(Cl)cc1	1.1 min	6.2 min	> 50 µM	1.5 °C	6.4 µM	–
–	CN(C(=O)[C@H](Cc1ccccc1)NC(=O)CN1CCN(C(=O)c2ccccc2F)CC1=O)c1ccc(Cl)cc1	0.9 min	4.1 min	> 50 µM	1.6 °C	9.5 µM	–
–	CN(C(=O)[C@H](Cc1ccccc1)NC(=O)CN1CCN(C(=O)c2cccc(O)c2)CC1=O)c1ccc(Cl)cc1	–	–	> 50 µM	0.8 °C	> 20 µM	–
–	CN(C(=O)[C@H](Cc1ccccc1)NC(=O)CN1CCN(C(=O)c2cccc(S(=O)(=O)F)c2)CC1=O)c1ccc(Cl)cc1	–	–	> 50 µM	1.1 °C	> 20 µM	–
–	CN(C(=O)[C@H](Cc1ccccc1)NC(=O)CN1CCN(C(=O)c2ccc(N)cc2)CC1=O)c1ccc(Cl)cc1	–	–	> 50 µM	0.5 °C	> 20 µM	–
36 min	CN(C(=O)[C@H](Cc1ccccc1)NC(=O)CNC(=O)c1ccccc1)c1ccc(Cl)cc1	–	–	–	–	0.88 µM	1.4
–	CN(C(=O)[C@H](Cc1ccccc1)NC(=O)CN1CCN(C(=O)c2ccc(Cl)cc2)CC1=O)c1ccc(Cl)cc1	1.3 min	7.5 min	> 50 µM	1.3 °C	9.2 µM	–
–	CN(C(=O)[C@H](Cc1ccccc1)NC(=O)CN1CCN(C(=O)c2cccnc2)CC1=O)c1ccc(Cl)cc1	–	–	> 50 µM	0.7 °C	12.5 µM	–
–	Cc1[nH]c2ccccc2c1CC(=O)N[C@@H](Cc1ccccc1)C(=O)N(C)c1ccccc1	–	–	> 50 µM	6.9 °C	–	–
–	CN(C(=O)[C@H](Cc1ccccc1)NC(=O)CN1CCN(C(=O)c2ccc([N+](=O)[O-])cc2)CC1=O)c1ccc(Cl)cc1	–	–	> 50 µM	1.5 °C	> 20 µM	–
–	CN(C(=O)[C@H](Cc1ccccc1)NC(=O)Cn1ccc(C(F)(F)F)c(Oc2cc(Cl)cc(C(=O)O)c2)c1=O)c1ccc(Cl)cc1	–	–	> 50 µM	1.9 °C	> 20 µM	–
–	CN(C(=O)[C@H](Cc1ccccc1)NC(=O)CN1CCN(C(=O)c2cccc(F)c2)CC1=O)c1ccc(Cl)cc1	–	–	> 50 µM	1.7 °C	13.3 µM	–
–	CN(C(=O)[C@H](Cc1ccccc1)NC(=O)CN1CCN(C(=O)c2cccc(C#N)c2)CC1=O)c1ccc(Cl)cc1	–	–	> 50 µM	1.5 °C	12.9 µM	–
–	CN(C(=O)[C@H](Cc1ccccc1)NC(=O)CN1CCN(C(=O)c2ccccn2)CC1=O)c1ccc(Cl)cc1	–	–	> 50 µM	0.8 °C	12.7 µM	–
–	CN(C(=O)[C@H](Cc1ccccc1)NC(=O)CN1CCN(C(=O)c2cccc(Br)c2)CC1=O)c1ccc(Cl)cc1	1.4 min	4.8 min	> 50 µM	1.1 °C	9 µM	–
–	CN(C(=O)[C@H](Cc1ccccc1)NC(=O)CN1CCN(C(=O)c2ccccc2O)CC1=O)c1ccc(Cl)cc1	–	–	> 50 µM	0.8 °C	> 20 µM	–
